This is an account of results in ChEMBL document CHEMBL1128723, “Orally bioavailable benzisothiazolone inhibitors of human leukocyte elastase” (J Med Chem, 1995).

A short description of data set [1]: Human tissue stability for the compound was determined by its half life time period in human blood. Format: ADME, organism-based.
Data set [2] is described as follows: Human tissue stability for the compound was determined by its half life time period in human liver. The class given is ADME, organism-based. The essentials: (§1)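 Liver S9 was prepared by homogenizing in 50 mM Na/K phosphate/KCl buffer and spinning at 9000g for 20 min. S9 was used at 8 mg/mL protein with an NADPH-generating system and preincubated 5 min at 37 °C. Compound was added from DMSO at 100 μM starting concentration and incubated at 37 °C. Parent disappearance was followed by RP-HPLC over time to give the half-life.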

Data set [3] is described as follows: Compound was tested for plasma concentration in Beagle dogs at oral dose of 20 mg/kg and an intravenous dose of 5 mg/kg was administered. Format: ADME, organism-based, Canis lupus familiaris. The conditions noted are these: dog. Summed up:
(§2)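 Fasted rats, beagle dogs or cynomolgus monkeys were dosed orally at 20 mg/kg (one compound at 10 mg/kg) or iv at 5 mg/kg. Vehicles were mainly 0.05% lactic acid in water (oral) or 5% dextrose/0.05% lactic acid (iv). Blood was drawn at intervals, extracted with toluene/hexane (9:1) containing internal standard, and parent quantified by reverse-phase HPLC.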

A short description of data set [4]: Oral bioavailability in Beagle dogs at oral dose of 20 mg/kg and an intravenous dose of 5 mg/kg was administered. The class given is ADME, organism-based, Canis lupus familiaris. The conditions noted are these: dog, in vivo, read-out: BA. The essentials:
as §2

A short description of data set [5]: Maximum plasma concentration in Beagle dogs at oral dose of 20 mg/kg and an intravenous dose of 5 mg/kg was administered. The class given is ADME, organism-based, Canis lupus familiaris. The following applies: dog. The essentials: as §2
In another data set the target is T1, Neutrophil elastase (Homo sapiens, UniProt P08246).
T1 sequence (P08246 whole entry): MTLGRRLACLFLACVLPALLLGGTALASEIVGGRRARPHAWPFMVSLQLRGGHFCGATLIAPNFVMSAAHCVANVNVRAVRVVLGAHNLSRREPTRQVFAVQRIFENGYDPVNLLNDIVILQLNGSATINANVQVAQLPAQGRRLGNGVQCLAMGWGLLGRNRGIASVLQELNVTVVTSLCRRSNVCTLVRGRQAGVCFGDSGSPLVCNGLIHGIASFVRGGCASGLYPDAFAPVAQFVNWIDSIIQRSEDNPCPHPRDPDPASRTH
In words: Potency of inhibition against human leukocyte elastase (HLE) expressed as an apparent binding constant.

A short description of data set [6]: Human tissue stability for the compound was determined by its half life time period in human jejunum. Format: ADME, organism-based. The essentials:
(§3)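 Jejunum (fresh-frozen animal tissue or unused human transplant tissue) was homogenized in pH 7.2 modified Ringer's buffer, spun at 9000g, and the supernatant kept. Compound was added from DMSO at 100 μM starting concentration and incubated at 37 °C, sampled at intervals. Samples were acetonitrile-quenched and parent measured by RP-HPLC to give the half-life.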

Data set [7] relates to Cricetinae gen. sp. The experiment in a line: Inhibitory activity was determined against HLE-induced hamster hemorrhage model by intravenous administration at a dose of 1 mg/kg. The class given is functional, Cricetulus griseus.
Data set [8] deals with Cricetinae gen. sp. In words: Effective dose required for the inhibition of human leukocyte elastase in the HLE-induced hamster hemorrhage model. The class given is functional, Cricetulus griseus.
A short description of data set [9]: Compound was tested for the half life time period in monkey blood. Format: ADME, tissue-based. The following applies: simiiformes. Summed up: (§4)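 Fresh heparinized blood from rats, hamsters, beagle dogs and cynomolgus monkeys was used within 4 h of collection. Compound was added from DMSO to a starting concentration of 100 μM and incubated at 37 °C with sampling at intervals. Samples were quenched with acetonitrile/TFA and the supernatant assayed by reverse-phase HPLC for loss of parent, giving the half-life. Control incubations were run with each assay.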

Data set [10] is described as follows: Compound was tested for in vivo bioavailability in rat. The class given is ADME, organism-based. The conditions noted are these: read-out: Bioavailabiility. Summed up:
as §2

The nature of data set [11]: Compound was tested for the half life time period in monkey jejunum. The class given is ADME, tissue-based. The conditions noted are these: simiiformes. Summed up: as §3
The nature of data set [12]: Compound was tested for half life time period in hamster liver S9. Format: ADME, S9 fraction. The conditions noted are these: cricetinae. Summed up:
as §1

A short description of data set [13]: Compound was tested for in vivo bioavailability in dog. The class given is ADME, organism-based, Canis lupus familiaris. The conditions noted are these: read-out: Bioavailabiility. The essentials: as §2
Data set [14] in a line: Compound was tested for half life time period in hamster jejunum. Format: ADME, organism-based. The conditions noted are these: cricetinae. Summed up:
as §3

Data set [15] is described as follows: Compound was tested for the half life time period in dog jejunum. The class given is ADME, organism-based, Canis lupus familiaris. Summed up: as §3
The nature of data set [16]: Compound was tested for the half life time period in rat jejunum. Format: ADME, organism-based. The essentials: as §3
Data set [17] can be described thus: Compound was tested for half life time period in hamster blood. The class given is ADME, organism-based. The conditions noted are these: cricetinae. The essentials: as §4
The nature of data set [18]: Compound was tested for in vivo bioavailability in monkey. Format: ADME, organism-based. The conditions noted are these: simiiformes, read-out: Bioavailabiility. Summed up:
as §2

The nature of data set [19]: Compound was tested for the half life time period in rat blood. Format: ADME, organism-based. Summed up: as §4
Data set [20] is described as follows: Compound was tested for the half life time period in rat liver S9. Format: ADME, S9 fraction. The essentials:
as §1

Data set [21] relates to Cricetinae gen. sp. The experiment in a line: Compound was tested for effective dose required for the inhibition of human leukocyte elastase in the HLE-induced hamster hemorrhage model. Format: functional, Cricetulus griseus.
Data set [22] is described as follows: Compound was tested for in vivo bioavailability in hamsters. The class given is ADME, organism-based. The following applies: cricetinae, read-out: Bioavailabiility.
The nature of data set [23]: Compound was tested for the half life time period in monkey liver S9. Format: ADME, subcellular, S9 fraction. The conditions noted are these: simiiformes. Summed up:
as §1

Data set [24] is described as follows: Compound was tested for the half life time period in dog blood. Format: ADME, organism-based, Canis lupus familiaris. The essentials: as §4
The nature of data set [25]: Compound was tested for the half life time period in dog liver S9. The class given is ADME, Canis lupus familiaris, S9 fraction. The essentials: as §1

The compound `O=C1c2ccccc2S(=O)(=O)N1CSc1nnnn1-c1ccccc1` had a half-life in data set [1] of less than 5 min.

Consider `COc1cc(C(C)C)c2c(c1)S(=O)(=O)N(COC(=O)c1c(Cl)ccc(S(=O)(=O)N(C)CCN(C)C)c1Cl)C2=O`, for which the half-life in data set [2] was found to be 23.9 min; in [3] it was 74 min; in data set [1], 130 min; in [6], 80 min. The bioavailability in data set [4] was determined as 14%. The same compound displayed a Cmax in data set [5] of 300 ng/mL. Besides, on Neutrophil elastase, the Ki turned out to be 0.013 nM.

Consider `CC(C)c1cccc2c1C(=O)N(COC(=O)c1c(Cl)ccc(OCCN3CCOCC3)c1Cl)S2(=O)=O`, for which the half-life was 4.9 min in [2], 20 min in data set [1] and 13 min in data set [6]. In the data set on Cricetinae gen. sp. [7], this compound came in with an inhibition in vivo at 1 mg/kg of 87%. At Neutrophil elastase, the Ki amounted to 0.008 nM.

On to `COc1cc(C(C)C)c2c(c1)S(=O)(=O)N(COC(=O)c1c(Cl)ccc(OCCN3CCCC3)c1Cl)C2=O`, for which the half-life in [2] stood at 110 min; in data set [3] it was 432 min; in [1], 110 min; in data set [6], 218 min. For the same compound, the ED50 in the data set on Cricetinae gen. sp. [8] worked out at 1 mg/kg. Also, the bioavailability in data set [4] was determined as 46%. For the same compound, the Cmax in [5] amounted to 325 ng/mL. Further, the Ki at Neutrophil elastase turned out to be 0.014 nM.

As to `CC(C)c1cc(O)cc2c1C(=O)N(COC(=O)c1c(Cl)ccc(S(=O)(=O)N3CCN(C)CC3)c1Cl)S2(=O)=O`, the half-life in [2] is 40.2 min; in data set [3], 23 min; in data set [1], greater than 1200 min; in [6] it was 113 min. Also, the bioavailability in data set [4] was determined as 8%. The highest level in data set [5] (Cmax) was 220 ng/mL. For the same compound, the Ki on Neutrophil elastase stood at 0.2 nM.

As for `COc1cc(C(C)C)c2c(c1)S(=O)(=O)N(COC(=O)c1c(Cl)ccc(OCCN3CCOCC3)c1Cl)C2=O`, the half-life in [9] was 57.2 min; in data set [2], 37.3 min; in data set [3], 137 min; in data set [1] it was 36 min; in [11], 32.3 min; in [12], less than 5 min. The half-life in data set [14] is 1.3 min; in data set [15], 394 min; in data set [16], 60.8 min; in [17] it was 259 min; in [19], 6 min; in data set [20], 12.4 min. Besides, the half-life is 2.9 min in data set [23], 90 min in data set [24], 30.2 min in data set [25] and 170 min in data set [6]. Also, the bioavailability in data set [10] is 1%; in data set [4] it was 21%; in data set [13] it was 21%; in [18], less than 1%; in data set [22], less than 3%. The compound further yielded a Cmax in [5] of 1200 ng/mL. Besides, the Ki at Neutrophil elastase turned out to be 0.013 nM. Further, it took a dose of 3 mg/kg to reach the 50% effect level in the data set with Cricetinae gen. sp. [21] (ED50).

As to `COc1cc(C(C)C)c2c(c1)S(=O)(=O)N(COC(=O)c1c(Cl)ccc(S(=O)(=O)N3CCN(C)CC3)c1Cl)C2=O`, the half-life in [2] was determined as 28.9 min; in data set [3], 78 min; in data set [1] it was 90 min; in [6], 99 min. For the same compound, the bioavailability in data set [4] was found to be 21%. This compound also displayed a Cmax in data set [5] of 390 ng/mL. The Ki on Neutrophil elastase was found to be 0.011 nM.

In [1], `COc1cc(C(C)C)c2c(c1)S(=O)(=O)N(COC(=O)c1c(Cl)ccc(OCC(=O)O)c1Cl)C2=O` returned a half-life of less than 15 min. Further, the Ki at Neutrophil elastase is 0.011 nM.

What is called half-life is the time needed for the level to fall by half in the phase considered. What is called Cmax is the highest concentration seen after dosing. By inhibition in vivo is commonly meant the change of the read-out against control, counted positive when it falls. Broadly, the ED50 is the dose at which the effect has come halfway, by size or by number of responders.
